In brackets after ≈: the same amount, converted by molar mass. Activity calls are given as the source filed them. The rule behind the calls is not given here.
Key:
Assay type in all cases: functional
[1] = test system: Acinetobacter haemolyticus; assay: Antibacterial activity against vancomycin-resistant Acinetobacter haemolyticus BW62 at 10 ug by disc diffusion method; settings: for zone of inhibition at 10 µg/disc: read-out: IZ
[2] = test system: Escherichia coli; assay: Antibacterial activity against ESBL-producing Escherichia coli BW55 at 10 ug by disc diffusion method; settings: for zone of inhibition at 10 µg/disc: read-out: IZ
[3] = test system: Pseudomonas aeruginosa; assay: Antibacterial activity against multidrug-resistant Pseudomonas aeruginosa PAO1 at 10 ug by disc diffusion method; settings: for zone of inhibition at 10 µg/disc: read-out: IZ
[4] = test system: Staphylococcus aureus; assay: Antibacterial activity against Staphylococcus aureus ATCC 29213 at 10 ug by disc diffusion method; settings: for zone of inhibition at 10 µg/disc: read-out: IZ
[5] = test system: Escherichia coli; assay: Antibacterial activity against multidrug-resistant Escherichia coli BW54 at 10 ug by disc diffusion method; settings: for zone of inhibition at 10 µg/disc: read-out: IZ
[6] = test system: Bacillus cereus; assay: Antibacterial activity against Bacillus cereus ATCC 11778 at 10 ug by disc diffusion method; settings: for zone of inhibition at 10 µg/disc: read-out: IZ
[7] = test system: Stenotrophomonas maltophilia; assay: Antibacterial activity against multidrug-resistant Stenotrophomonas maltophilia D457R at 10 ug by disc diffusion method; settings: for zone of inhibition at 10 µg/disc: read-out: IZ
[8] = test system: Staphylococcus aureus; assay: Bactericidal activity against methicillin-resistant Staphylococcus aureus BW61 after 24 hrs by CFU counting assay; settings: BW61, 24 h
Summary of the method: (§1)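 MBC (lowest concentration killing the pathogen) determined per CLSI specifications, with fosfomycin, ceftriaxone, ciprofloxacin and chloramphenicol run as reference drugs; S. aureus ATCC 29213 used as quality-control strain.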

[9] = test system: Staphylococcus aureus; assay: Antibacterial activity against Staphylococcus aureus ATCC 29213 after 24 hrs by broth microdilution method; settings: ATCC 29213, 24 h
Summary of the method: (§2)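 MIC (lowest concentration preventing growth) determined per CLSI specifications, with fosfomycin, ceftriaxone, ciprofloxacin and chloramphenicol run as reference drugs; S. aureus ATCC 29213 used as quality-control strain.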

[10] = test system: Bacillus cereus; assay: Bactericidal activity against Bacillus cereus ATCC 11778 after 24 hrs by CFU counting assay; settings: ATCC 11778, 24 h; summary of the method: as §1
[11] = test system: Bacillus cereus; assay: Antibacterial activity against Bacillus cereus ATCC 11778 after 24 hrs by broth microdilution method; settings: ATCC 11778, 24 h; summary of the method: as §2
[12] = test system: Escherichia coli; assay: Antibacterial activity against ESBL-producing Escherichia coli BW55 after 24 hrs by broth microdilution method; settings: BW55, 24 h; summary of the method: as §2
[13] = test system: Stenotrophomonas maltophilia; assay: Bactericidal activity against multidrug-resistant Stenotrophomonas maltophilia D457R after 24 hrs by CFU counting assay; summary of the method: as §1
[14] = test system: Stenotrophomonas maltophilia; assay: Antibacterial activity against multidrug-resistant Stenotrophomonas maltophilia D457R after 24 hrs by broth microdilution method; summary of the method: as §2
[15] = test system: Staphylococcus aureus; assay: Bactericidal activity against Staphylococcus aureus ATCC 29213 after 24 hrs by CFU counting assay; settings: ATCC 29213, 24 h; summary of the method: as §1
[16] = test system: Acinetobacter haemolyticus; assay: Antibacterial activity against vancomycin-resistant Acinetobacter haemolyticus BW62 after 24 hrs by broth microdilution method; settings: BW62, 24 h; summary of the method: as §2
[17] = test system: Acinetobacter haemolyticus; assay: Bactericidal activity against vancomycin-resistant Acinetobacter haemolyticus BW62 after 24 hrs by CFU counting assay; settings: BW62, 24 h; summary of the method: as §1
[18] = test system: Pseudomonas aeruginosa; assay: Antibacterial activity against multidrug-resistant Pseudomonas aeruginosa PAO1 after 24 hrs by broth microdilution method; settings: PAO1, 24 h; summary of the method: as §2
[19] = test system: Pseudomonas aeruginosa; assay: Bactericidal activity against multidrug-resistant Pseudomonas aeruginosa PAO1 after 24 hrs by CFU counting assay; settings: PAO1, 24 h; summary of the method: as §1
[20] = test system: Escherichia coli; assay: Antibacterial activity against multidrug-resistant Escherichia coli BW54 after 24 hrs by broth microdilution method; settings: BW54, 24 h; summary of the method: as §2
[21] = test system: Escherichia coli; assay: Bactericidal activity against ESBL-producing Escherichia coli BW55 after 24 hrs by CFU counting assay; settings: BW55, 24 h; summary of the method: as §1
[22] = test system: Escherichia coli; assay: Bactericidal activity against multidrug-resistant Escherichia coli BW54 after 24 hrs by CFU counting assay; settings: BW54, 24 h; summary of the method: as §1
[23] = test system: Staphylococcus aureus; assay: Antibacterial activity against methicillin-resistant Staphylococcus aureus BW61 after 24 hrs by broth microdilution method; settings: BW61, 24 h; summary of the method: as §2

SMILES	Activity [1]	zone of inhibition at 10 µg/disc [3] [mm]	Activity [4]	Activity [5]	zone of inhibition at 10 µg/disc [7] [mm]	MBC [8] [µg/mL]	MIC [9] [µg/mL]	MBC [10] [µg/mL]	zone of inhibition at 10 µg/disc [2] [mm]	MIC [11] [µg/mL]	MIC [12] [µg/mL]	MBC [13] [µg/mL]	MIC [14] [µg/mL]	MBC [15] [µg/mL]	MIC [16] [µg/mL]	MBC [17] [µg/mL]	MIC [18] [µg/mL]	MBC [19] [µg/mL]	zone of inhibition at 10 µg/disc [6] [mm]	MIC [20] [µg/mL]	also measured
CC1(C)COP(=O)([C@@]2(O)CCC[C@@H]2Cl)OC1	inactive	6	inactive	inactive	6	–	–	–	–	–	–	–	–	–	–	–	–	–	–	–	Activity [2]: inactive; Activity [6]: inactive
O=P(Oc1ccccc1)(Oc1ccccc1)[C@](O)(CCl)c1ccccc1	–	7	inactive	–	7	64 (≈ 165 µM)	64 (≈ 165 µM)	32 (≈ 82.3 µM)	10	64 (≈ 165 µM)	64 (≈ 165 µM)	64 (≈ 165 µM)	64 (≈ 165 µM)	64 (≈ 165 µM)	64 (≈ 165 µM)	64 (≈ 165 µM)	64 (≈ 165 µM)	64 (≈ 165 µM)	7	64 (≈ 165 µM)	zone of inhibition at 10 µg/disc [1]: 8 mm; zone of inhibition at 10 µg/disc [5]: 9 mm; MBC [21]: 64 µg/mL (≈ 165 µM); MBC [22]: 64 µg/mL (≈ 165 µM); MIC [23]: 64 µg/mL (≈ 165 µM)
C[C@H](Cl)[C@](O)(c1ccccc1)P1(=O)OCC(C)(C)CO1	inactive	–	inactive	inactive	7	–	–	–	–	–	–	–	–	–	–	–	–	–	–	–	Activity [2]: inactive; Activity [3]: inactive; Activity [6]: inactive
CC1(C)COP(=O)([C@@](O)(CCl)c2ccccc2)OC1	inactive	6	inactive	inactive	–	–	–	–	–	–	–	–	–	–	–	–	–	–	7	–	Activity [2]: inactive; Activity [7]: inactive
O=P(Oc1ccccc1)(Oc1ccccc1)[C@](O)(CCl)c1ccc(Cl)cc1	–	10	–	–	11	64 (≈ 151 µM)	32 (≈ 75.6 µM)	32 (≈ 75.6 µM)	10	32 (≈ 75.6 µM)	32 (≈ 75.6 µM)	64 (≈ 151 µM)	32 (≈ 75.6 µM)	64 (≈ 151 µM)	64 (≈ 151 µM)	128 (≈ 302 µM)	128 (≈ 302 µM)	128 (≈ 302 µM)	9	64 (≈ 151 µM)	zone of inhibition at 10 µg/disc [1]: 7 mm; zone of inhibition at 10 µg/disc [4]: 9 mm; zone of inhibition at 10 µg/disc [5]: 9 mm; MBC [21]: 64 µg/mL (≈ 151 µM); MBC [22]: 64 µg/mL (≈ 151 µM); MIC [23]: 32 µg/mL (≈ 75.6 µM)
C[C@](O)(CCl)P(=O)(Oc1ccccc1)Oc1ccccc1	–	7	–	–	–	256 (≈ 784 µM)	128 (≈ 392 µM)	128 (≈ 392 µM)	7	64 (≈ 196 µM)	64 (≈ 196 µM)	≥ 256	128 (≈ 392 µM)	≥ 256	64 (≈ 196 µM)	≥ 256	64 (≈ 196 µM)	256 (≈ 784 µM)	12	128 (≈ 392 µM)	zone of inhibition at 10 µg/disc [1]: 8 mm; zone of inhibition at 10 µg/disc [4]: 9 mm; zone of inhibition at 10 µg/disc [5]: 8 mm; Activity [7]: inactive; MBC [21]: 256 µg/mL (≈ 784 µM); MBC [22]: ≥ 256 µg/mL; MIC [23]: 128 µg/mL (≈ 392 µM)
CC1(C)COP(=O)([C@@](O)(CCl)c2ccc(Cl)cc2)OC1	inactive	–	inactive	inactive	–	128 (≈ 377 µM)	64 (≈ 189 µM)	128 (≈ 377 µM)	7	64 (≈ 189 µM)	64 (≈ 189 µM)	256 (≈ 755 µM)	64 (≈ 189 µM)	128 (≈ 377 µM)	64 (≈ 189 µM)	128 (≈ 377 µM)	128 (≈ 377 µM)	128 (≈ 377 µM)	–	64 (≈ 189 µM)	Activity [3]: inactive; Activity [6]: inactive; Activity [7]: inactive; MBC [21]: 128 µg/mL (≈ 377 µM); MBC [22]: 128 µg/mL (≈ 377 µM); MIC [23]: 64 µg/mL (≈ 189 µM)

Reference: ChEMBL document CHEMBL3098034, “Synthesis and biological evaluation of α-hydroxyalkylphosphonates as new antimicrobial agents” (Bioorg Med Chem Lett, 2014)
